miR122 inh = blocks miR-122 activity in Huh7 sensor cells; Huh7 miR-122 Renilla luciferase sensor, 48 h; neutral wells = 0, positive control = 100; activation (reporter increase), % at 12.5 µM; hit rate 0.3% among 340,000; AID 602342;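 active = mean replicate activation score at least 90 and every replicate individually at or above 90; inconclusive = only one of the two criteria met; inactive = neither criterion met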;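 also: higher luciferase means less miR-122 activity so hits act as miR-122 inhibitors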
DENV2 CPE = inhibitors of DENV2 cytopathic effect; DENV2-infected cells, cytopathic effect rescue, plate reader; hit rate 1.7% among 350,000; AID 651640; CPE inhibition, % at 9.99 µM; in the data active = CPE inhibition above about 20%, passing the limit was not always enough; inconclusive = no clear call, values can overlap the other calls; tested in BHK-21 cells;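 also: 0% = median of neutral control wells and 100% = median of positive control wells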
F508del corr = CFTR F508del correction in bronchial cells; hit rate 0.36% among 350,000; CFBE cells, YFP halide quenching; stimulated with forskolin plus potentiator P3; % fluorescence drop versus neutral controls; activity (quench increase), % at 7.58 µM;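 active = mean added fluorescence quench of at least 8% versus neutral control, with both replicates also reaching 8%; inconclusive = only one of the mean or replicate conditions met; inactive = mean below 8% and not both replicates reaching 8%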;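 also: cells transiently co-express mutant CFTR-F508del with the halide-sensitive YFP; corrector assay measuring rescue of mutant channel to the surface after 24 h compound exposure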
E-sel inducer = E-selectin induction on HUVECs. activation, % at 7.58 µM. P16581. hit rate 0.37% among 260,000. HUVEC E-selectin immunofluorescence imaging; normalized: neutral wells 0, TNF-alpha wells 100;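 active = mean E-selectin-positive cell signal at least 10% of the positive control, reached in at least 60% of replicates, without over 20% cell loss; inconclusive = no rule given, readout overlaps actives, possibly toxicity-flagged; inactive = the rest, including those meeting only one limit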
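Assay system: HUVEC, human umbilical vein endothelial cells / Amount: 3,000 HUVEC/well / Controls: TNF-alpha positive control, DMSO neutral control / Compound dosing: single concentration / Medium: EGM-2 over gelatin coat / Evaluation: percent E-selectin-positive cells / Signal: immunofluorescence imaging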
INS-1E GSIS act = GLuc luminescence reporter in INS-1E cells, primary screen for activators of glucose-dependent secretion of insulin; INS-1E GLuc reporter insulin secretion, 2-3 h; activation, % at 16.6 µM; hit rate 0.61% among 370,000; AID 743287;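 active = lowest replicate activation of at least 40%, so every replicate reaches that level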;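 also: 0% = median of neutral control wells and 100% = median of IBMX positive control wells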
ERAP1 HTS inh = blocks human ERAP1 aminopeptidase activity; inhibition, % at 10.7 µM; hit rate 0.15% among 340,000; AID 652197; recombinant ERAP1, Leu-AMC fluorescence, 60 min;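 active = mean replicate inhibition of at least 30%, or all replicates individually reaching that 30% level; inactive = mean below 30% and not every replicate reaching it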;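 also: 0% = neutral control wells and 100% = L-leucinethiol positive control wells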
Target sequence (Q9NZ08 whole entry, looked up): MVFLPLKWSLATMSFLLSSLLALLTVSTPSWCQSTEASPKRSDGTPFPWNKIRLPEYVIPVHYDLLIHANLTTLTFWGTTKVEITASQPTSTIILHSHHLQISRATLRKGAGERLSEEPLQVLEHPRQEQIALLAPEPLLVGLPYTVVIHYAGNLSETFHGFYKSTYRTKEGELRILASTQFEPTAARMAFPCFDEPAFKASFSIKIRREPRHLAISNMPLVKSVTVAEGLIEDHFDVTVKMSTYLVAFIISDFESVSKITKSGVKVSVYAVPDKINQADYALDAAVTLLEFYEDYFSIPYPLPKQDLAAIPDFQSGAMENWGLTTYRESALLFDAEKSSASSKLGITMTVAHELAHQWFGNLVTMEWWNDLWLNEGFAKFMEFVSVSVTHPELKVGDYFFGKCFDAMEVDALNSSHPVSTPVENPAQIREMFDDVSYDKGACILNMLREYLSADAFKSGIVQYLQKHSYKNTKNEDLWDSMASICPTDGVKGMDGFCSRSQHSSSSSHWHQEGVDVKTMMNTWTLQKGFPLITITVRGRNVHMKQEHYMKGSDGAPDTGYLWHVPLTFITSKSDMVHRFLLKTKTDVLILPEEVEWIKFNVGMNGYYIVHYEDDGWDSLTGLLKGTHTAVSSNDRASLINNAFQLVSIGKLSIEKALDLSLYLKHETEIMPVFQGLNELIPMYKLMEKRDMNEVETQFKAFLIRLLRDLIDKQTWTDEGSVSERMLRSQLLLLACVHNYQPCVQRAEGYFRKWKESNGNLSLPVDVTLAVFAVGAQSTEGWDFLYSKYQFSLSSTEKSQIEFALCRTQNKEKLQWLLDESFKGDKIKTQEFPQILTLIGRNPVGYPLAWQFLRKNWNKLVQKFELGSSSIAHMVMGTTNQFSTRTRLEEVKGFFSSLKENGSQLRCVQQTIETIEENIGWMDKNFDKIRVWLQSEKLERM
* = called active by the depositor; ? = inconclusive; . = no result shown; ! = not active in a repeat; [ ] = another dose, or the depositor's remark. The list is not random: actives were taken first. Their share in the collection is about 2.6%.

SMILES | miR122 inh | DENV2 CPE | F508del corr | E-sel inducer | INS-1E GSIS act | ERAP1 HTS inh
C[C@@H]1CN([C@H](C)CO)C(=O)Cc2cc(NC(=O)CCCN(C)C)ccc2O[C@H]1CN(C)Cc1ccc(-c2ccccc2)cc1 | -9[16.7 µM] | -1 | -4 | . | 72* | 2
CCCN(Cc1nnc(-c2ccccc2Cl)o1)C(=O)c1cc2ccccc2o1 | . | 4 | 0 | 2 | 63* | -5
COc1ccc(N2CCN(c3cc(C(=O)NC4CCCCC4)ncn3)CC2)cc1OC | -5 | 22* | 2 | 0 | -5 | -1
Cc1cccc(-c2ccc(C3[C@@H]4CN(Cc5ccccc5F)C[C@H]3N4)cc2)c1 (stereo partly specified) | . | 13 | 1 | 0 | 23 | 3
COc1ccc(NC(=O)N(C)C[C@H]2Oc3c(NC(=O)c4nc5ccccc5s4)cccc3C(=O)N([C@@H](C)CO)C[C@H]2C)cc1 | -4[16.7 µM] | 32*! | 2 | 0 | -29 | 2
CCN(CC(=O)Nc1cc(Cl)ccc1C)C(=O)c1ccc2c(c1)NC(=O)C(C)S2 (stereo unspecified) | 8 | 50* | 0 | . | -15 | -2
C[C@H](NC(=O)C[C@@H]1C=C[C@@H](NC(=O)Nc2ccc3c(c2)OCO3)[C@H](CO)O1)c1ccccc1 | 3[16.7 µM] | -3 | -1 | 0 | 0 | -1
COCC(=O)N(C)C[C@@H]1Oc2ncc(-c3ccc(C)cc3)cc2C(=O)N([C@H](C)CO)C[C@@H]1C | 4[16.7 µM] | 3 | -1 | 14 | 13 | 2
Cc1ccc(NC(=S)Nc2cccc3cnccc23)cc1 | 8 | 72* | -6 | . | -14 | 6
CC(C)NC(=O)Nc1ccc2c(c1)C(=O)N([C@@H](C)CO)C[C@@H](C)[C@H](CN(C)S(=O)(=O)c1cccs1)O2 | -5[16.7 µM] | . | -2 | -2 | 7 | .
C[C@H](CO)N1C[C@H](C)[C@@H](CN(C)C(=O)Nc2ccc(F)cc2)Oc2ccc(NC(=O)C3CC3)cc2C1=O | 15[16.7 µM] | 7 | -1 | 0 | 14 | 3
O=c1[nH]c2ccccc2nc1-c1nnnn1C1CCCC1 | . | -4 | -1 | . | 49* | 3
COc1ccc(NC(=O)N(C)C[C@@H]2OCCCC[C@@H](C)Oc3ccc(NC(=O)c4ccccc4)cc3C(=O)N([C@H](C)CO)C[C@@H]2C)cc1 | 12[16.7 µM] | -3 | 3 | 0 | 1 | -1
CC(C)C#Cc1ccc2c(c1)O[C@@H](CN(C)C)[C@H](C)CN([C@@H](C)CO)S2(=O)=O | . | -2 | 0 | 0 | -5 | .
O=C1Cc2cc(S(=O)(=O)N3CCCCC3)ccc2N1 | 4 | -5 | 0 | . | -12 | 2
Cc1cc2c(=Cc3ccc(N(C)C)cc3)c3ccccc3n2[n+]1C | . | 17 | -1 | 49* | -66 | 7
CC1Nc2ncnc(N3CCc4ccccc4C3)c2N(Cc2ccc(Cl)cc2)C1=O (stereo unspecified) | 3 | . | . | . | 74* | -2
O=C(O)C[C@@H]1C[C@@H]2c3cc(NC(=O)C4CCOCC4)ccc3O[C@@H]2[C@@H](CO)O1 | . | . | . | . | -4 | .
Cc1cccc(-c2ccc(C3[C@H]4CNC[C@@H]3N4C(=O)Nc3ccc(F)cc3)cc2)c1 (stereo partly specified) | . | 28*! | 1 | 0 | 9 | 0
O=C(N[C@H]1CC[C@H](CCNC(=O)C2CCCCC2)O[C@@H]1CO)c1ccncc1 | . | 28* | -3 | 0 | 10 | -2
O=C(NCC[C@H]1CC[C@@H](NS(=O)(=O)c2ccc(Oc3ccccc3)cc2)[C@@H](CO)O1)C1CC1 | . | -1 | -2 | 0 | 4 | 1
COc1ccc(NC(=O)Nc2ccc3c(c2)[C@@H]2C[C@H](CC(=O)NCC4CC4)O[C@@H](CO)[C@@H]2O3)cc1 | 4[16.7 µM] | -4 | 0 | 0 | -1 | 1
C[C@@H]1CN([C@@H](C)CO)C(=O)c2cccc(NS(=O)(=O)c3cn(C)cn3)c2O[C@H]1CN(C)CC1CCCCC1 | 13[16.7 µM] | 33* | 0 | 1 | 3 | 3
CN1c2ccc(-c3ccccc3F)cc2[C@@H]2[C@@H](CCN2C(=O)Nc2cc(F)ccc2F)[C@@H]1CO | 2[16.7 µM] | 42* | 2 | 0 | -14 | .
CCOc1cc(C)c(Cl)cc1S(=O)(=O)NCc1ccco1 | 116* | . | . | . | . | .
SMILES | miR122 inh | DENV2 CPE | F508del corr | E-sel inducer | INS-1E GSIS act | ERAP1 HTS inh
CCC(=O)N1C[C@@H](C)[C@@H](OC)CN(C)C(=O)c2cc(NC(=O)NC3CCCC3)ccc2OC[C@@H]1C | . | . | . | . | -3 | .
Cc1cccc(CN2CCN(C(=O)c3cccc4ccccc34)CC2)c1 | 4 | 43* | -3 | . | . | -2
O=C(c1cc2c(c(-c3cccc(Br)c3)n1)[C@@H](CCO)NC2)N1CCCCC1 | . | . | . | 132* | -7 | .
COc1ccc(NC(=O)[C@@H]2CC=C[C@@H]3CCN(Cc4ccc(Cl)c(Cl)c4)C(=O)[C@@H]32)cc1 | -11 | -5 | 2 | 0 | -33 | 1
CCC(=O)N1CC2(CCN(Cc3ccccc3Cl)CC2)c2c([nH]c3cc(OC)ccc23)[C@@H]1CO | . | 24* | 1 | 0 | -7 | -1
C[C@H](O)C#Cc1ccc2c(c1)O[C@@H](CN(C)CC1CCOCC1)[C@H](C)CN([C@H](C)CO)S2(=O)=O | 78[16.7 µM] | -2 | 2 | -4 | 20 | .
CCCNC(=O)C[C@@H]1C[C@H]2c3cc(NC(=O)NC4CCCC4)ccc3O[C@H]2[C@H](CO)O1 | 3[16.7 µM] | 17 | -2 | 0 | -4 | 0
Cc1cc(Br)ccc1NC(=O)CN(C)C(=O)COc1cccc2c1OC(C)(C)C2 | . | 91* | -8 | . | -38 | 1
O=C(Nc1ccc2ccccc2c1)c1cccc2ccccc12 | 0 | -3 | 0 | 1 | 71* | 1
C[C@H]1CN([C@@H](C)CO)C(=O)c2cc(NC(=O)NC3CCCCC3)ccc2O[C@H]1CN(C)C(=O)Nc1ccccc1 | 5[16.7 µM] | 4 | 0 | 0 | -4 | 1
C[C@@H]1CN([C@@H](C)CO)C(=O)Cc2cc(NS(=O)(=O)c3cccs3)ccc2O[C@@H]1CN(C)Cc1ccc(-c2ccccc2)cc1 | -9[16.7 µM] | 44* | 1 | 0 | -3 | 0
Cc1ccc(S(=O)(=O)Nc2ccc3c(c2)CC(=O)N([C@H](C)CO)C[C@@H](C)[C@@H](CN(C)Cc2ccc(Oc4ccccc4)cc2)O3)cc1 | -11[16.7 µM] | 38* | -1 | 0 | 3 | -1
Cc1noc(C)c1NC(=O)N(C)C[C@@H]1Oc2ccc(NC(=O)Nc3ccc(F)cc3)cc2CC(=O)N([C@@H](C)CO)C[C@@H]1C | 0[16.7 µM] | -10 | 2 | 0 | 10 | -3
C[C@@H]1CN([C@@H](C)CO)C(=O)c2cc(C#C[C@@H](C)O)cnc2O[C@@H]1CN(C)Cc1cccc(F)c1 | -4[16.7 µM] | 6 | -1 | -1 | -1 | -2
COc1ccc(CN2C(=O)CCC2(C)c2nnnn2C2CCCCC2)cc1 (stereo unspecified) | . | 3 | 2 | -1 | 18 | .
COc1ccc(S(=O)(=O)N(C)C[C@@H]2Oc3ccc(N(C)C)cc3CC(=O)N([C@H](C)CO)C[C@@H]2C)cc1 | 0[16.7 µM] | 23* | 1 | 0 | 0 | -6
Cc1ccccc1S(=O)(=O)N1CC(=O)N2[C@H](CO)[C@@H](c3ccc(C#Cc4ccccc4)cc3)[C@@H]2C1 | . | 29* | 5 | 0 | 13 | -1

High-throughput results as filed in PubChem BioAssay.
